We go through 1 molecule from ChEMBL document CHEMBL1133526, “Molecular simplification of 1,4-diazabicyclo[4.3.0]nonan-9-ones gives piperazine derivatives that maintain high nootropic activity” (2000).

What all share (format): functional
Assay [1] deals with Mus musculus. Briefly: Minimum effective dose administered subcutaneously in mouse, activity given with reference to piracetam. The following applies: Mus musculus, sc; read-out: MED. Put shortly:
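Mouse passive avoidance with scopolamine-induced amnesia (1.5 mg/kg ip after training; 40 cm fall into 10 °C water as punishment). Compounds are given sc in 1:10 dilution steps 20 min before training, in saline or DMSO/H2O. […] Piracetam is the ip reference.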

Assay [2] has as its system Mus musculus. As to the kind of experiment: Nootropic effect of the compound, when administered subcutaneously, on mouse passive Avoidance test, using Scopolamine as Amnesic drug on 1 st day.
For assay [3], the species on record is Mus musculus. As to the kind of experiment: Change in entry latency expressed as [(entry latency on day 2)-(entry latency on day 1)]. Put shortly: (§1)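 Mouse passive avoidance test using a light/dark box. Entering the dark side drops the mouse 40 cm into 10 °C water. Training is on day 1 and retention 24 h later. Test drug is given sc 20 min before training, in saline or DMSO/H2O vehicle. […] Mice not entering within 60 s are excluded. Retention latency is capped at 120 s. Δ = day 2 − day 1 latency.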

In assay [4] the test system is Mus musculus. As to the kind of experiment: Nootropic effect of the compound, when administered subcutaneously, on mouse passive Avoidance test, using Scopolamine as Amnesic drug on 2 nd day; dose is limited by solubility problems. Put shortly:
as §1

SMILES strings stand for the structures.

With `CC(=O)N1CCN(C(=O)c2ccccc2)CC1`, in the assay with Mus musculus [1], the minimal effective dose came to 10 mg/kg. Further, the Entry latency in the assay on Mus musculus [2] is reported as 11.3 s; in the assay on Mus musculus [4], 119 s. Also, the “Change in entry latency” value in the assay filed under Mus musculus [3] is on record as 107.7 s.
